In ChEMBL document CHEMBL1157319, “Altenuene derivatives from an unidentified freshwater fungus in the family Tubeufiaceae” (2006):
Activity calls are given as the source filed them. The rule behind the calls is not given here.

Experiments:
[1] = system: Fusarium verticillioides; assay: Antifungal activity against Fusarium verticillioides NRRL 25457 at 200 ug/disk by disk diffusion method; format: functional, organism-based
[2] = system: Bacillus subtilis; assay: Antibacterial activity against Bacillus subtilis ATCC 6051 at 100 ug/disk by disk diffusion method; format: functional; settings: for zone of inhibition at 100 µg/disc: read-out: IZ
In short: (§1)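 Paper disks each loaded with 100 µg of test material; gentamicin sulfate at 25 µg/disk served as the positive standard. Read-out was the diameter of the inhibition zone in mm. The same panel also included Escherichia coli ATCC 25922.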

[3] = system: Aspergillus flavus; assay: Antifungal activity against Aspergillus flavus NRRL 6541 at 200 ug/disk by disk diffusion method; format: functional, organism-based
[4] = system: Candida albicans; assay: Antifungal activity against Candida albicans ATCC 14053 at 200 ug/disk by disk diffusion method; format: functional, organism-based
[5] = system: Staphylococcus aureus; assay: Antibacterial activity against Staphylococcus aureus ATCC 29213 at 100 ug/disk by disk diffusion method; format: functional; settings: for zone of inhibition at 100 µg/disc: read-out: IZ; in short: as §1

Structure (SMILES)	Activity [1]	zone of inhibition at 100 µg/disc [2]	Activity [3]	Activity [4]	zone of inhibition at 100 µg/disc [5]	Activity [5]	Activity [2]
COc1cc(O)c2c(c1)C1=CC(=O)[C@H](O)C[C@]1(C)OC2=O [DEHYDROALTENUENE A]	inactive	13 mm	inactive	inactive			
COc1cc(O)c2c(c1)C1=C[C@@H](O)[C@H](O)C[C@]1(C)OC2=O [ISOALTENUENE]		30 mm					
COc1cc(O)c2c(c1)C1=C[C@H](O)[C@@H](O)C[C@]1(C)OC2=O [ALTENUENE]		20 mm			18 mm		
COc1cc(O)c2c(c1)[C@H]1C[C@H](O)[C@@H](O)C[C@]1(C)OC2=O	inactive		inactive	inactive		inactive	inactive
COc1cc(O)c2c(c1)C1=C[C@@H](O)[C@@H](O)C[C@]1(C)OC2=O							inactive
COc1cc(O)c2c(c1)C1=CC(=O)[C@@H](O)C[C@]1(C)OC2=O [DEHYDROALTENUENE B]	inactive	20 mm	inactive	inactive	14 mm		
COc1cc(O)c2c(c1)[C@H]1C[C@@H](O)[C@@H](O)C[C@]1(C)OC2=O [DIHYDROALTENUENE A]	inactive	50 mm	inactive	inactive	14 mm		
